Test results published in ChEMBL document CHEMBL3244228, “Synthesis and biological properties of 2-, 5-, and 6-fluoronorepinephrines” (J Med Chem, 1979).
Calls of active or inactive are those of the source. No cut-off for these calls is given here.

Key:
[1] = Agonist activity at alpha-adrenergic receptor in Hartley guinea pig aorta assessed as maximal contraction; type: tissue-based, Cavia porcellus
Method in brief: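 Aortic strip from 250-300 g male Hartley guinea pigs, in 10 mL Tyrode's solution at 37 °C aerated with 95% O2/5% CO2. Full concentration range, 0.1 to 100 μM. Response is percent of maximal contraction (largest contraction per dose relative to the maximum for (±)-NE). EC50 ± SD estimated from eight dose-response curves.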

[2] = Agonist activity at beta-adrenergic receptor in Hartley guinea pig ileum assessed as maximal relaxation; type: tissue-based; conditions: Cavia porcellus
[3] = Agonist activity at beta-adrenergic receptor in Hartley guinea pig atria assessed as maximal increase in contraction rate; parameters: species or system Cavia porcellus
Method in brief: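 Atria from 250-300 g male Hartley guinea pigs, bathed in 10 mL Tyrode's at 37 °C under 95% O2/5% CO2, dosed at 0.1 to 100 μM. Contraction rate read 60 s after each dose against the pre-experiment rate and expressed as percent of the maximal increase given by (±)-NE. EC50 ± SD from eight dose-response curves.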

[4] = biological target: Adrenergic receptor alpha (Rattus norvegicus) (UniProt P15823+P23944+P43140+P22086+P19328+P22909); assay: Agonist activity at alpha-adrenergic receptor in Sprague-Dawley rat cerebral cortex assessed as [3H]cAMP accumulation by liquid scintillation spectroscopy in presence of propranolol and phentolamine; type: functional, tissue-based
Cavia porcellus [5] = species on record: Cavia porcellus; assay: Agonist activity at alpha-adrenergic receptor in Hartley guinea pig aorta assessed as maximal contraction in presence of alpha-adrenergic receptor antagonist phentolamine; type: tissue-based
Cavia porcellus [6] = species on record: Cavia porcellus; assay: Agonist activity at beta-adrenergic receptor in Hartley guinea pig atria assessed as maximal increase in contraction rate in presence of alpha-adrenergic receptor antagonist phentolamine
[7] = biological target: Adrenergic receptor alpha; assay: Displacement of [3H]WB4101 from alpha-adrenergic receptor in Sprague-Dawley rat cerebral cortical membrane
Cavia porcellus [8] = species on record: Cavia porcellus; assay: Agonist activity at beta-adrenergic receptor in Hartley guinea pig atria assessed as maximal increase in contraction rate in presence of beta-adrenergic receptor antagonist propranolol
[9] = biological target: Adrenergic receptor alpha; assay: Agonist activity at alpha-adrenergic receptor in Sprague-Dawley rat cerebral cortex assessed as [3H]cAMP accumulation by liquid scintillation spectroscopy in presence of propranolol; type: functional, tissue-based
Method in brief: (§1)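 Male Sprague-Dawley rat cerebral cortical slices (260 μm, cross-chopped) are preincubated 15 min in Krebs-Ringer bicarbonate glucose buffer, labelled 40 min at 37 °C with adenine (30 μM) plus [3H]adenine, then equilibrated 5 min. Amines are applied at 1 to 100 μM for 10 min, with propranolol 10 μM for α responses and phentolamine 10 μM for β responses. Cyclic [3H]AMP is isolated from TCA extracts on a double column, corrected for carrier recovery and reported as percent conversion. EC50 from six dose-response curves.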

Cavia porcellus [10] = species on record: Cavia porcellus; assay: Agonist activity at alpha-adrenergic receptor in Hartley guinea pig aorta assessed as maximal contraction in presence of beta-adrenergic receptor antagonist propranolol; type: tissue-based
Adrenergic receptor beta [11] = biological target: T1, Adrenergic receptor beta (Rattus norvegicus, UniProt P18090+P10608+P26255); assay: Displacement of [3H]dihydroalprenolol from beta-adrenergic receptor in Sprague-Dawley rat cerebral cortical membrane
Adrenergic receptor beta [12] = biological target: T1, Adrenergic receptor beta; assay: Agonist activity at beta-adrenergic receptor in Sprague-Dawley rat cerebral cortex assessed as [3H]cAMP accumulation by liquid scintillation spectroscopy in presence of phentolamine; type: functional, tissue-based; method in brief: as §1

| SMILES | EC50 [1] [µM] | EC50 [2] [µM] | EC50 [3] [µM] | Activity [4] | Activity (Cavia porcellus [5]) | Activity (Cavia porcellus [6]) | EC50 [7] [µM] | Activity (Cavia porcellus [8]) | EC50 [9] [µM] | Activity (Cavia porcellus [10]) | EC50 (Adrenergic receptor beta [11]) [µM] | EC50 (Adrenergic receptor beta [12]) [µM] |
| --- | --- | --- | --- | --- | --- | --- | --- | --- | --- | --- | --- | --- |
| NCC(O)c1ccc(O)c(O)c1 (configuration not stated) | 2.6 | 15.6 | 0.7 |  |  |  |  |  |  |  |  |  |
| Cl.NCC(O)c1ccc(O)c(O)c1F (racemic) | 110 |  | 0.6 | Active | inactive | Active | > 100 | inactive | > 100 | Active |  |  |
| Cl.NCC(O)c1cc(O)c(O)cc1F (racemic) | 2.5 |  | 72 | inactive | inactive | Active | 3 | inactive | 5 | Active |  |  |
| Cl.NCC(O)c1cc(O)c(O)c(F)c1 (racemic) | 2.4 | 44 | 0.11 |  | inactive | Active | 15 | inactive | 5 | Active | 4 | 2 |
